# Screening data (PubChem)
# hERG rescue: hERG rescue from dofetilide block, primary screen, cell-based, CHO-hERG, FluxOR thallium flux, dofetilide IC70. Voltage-gated inwardly rectifying potassium channel KCNH2 (Homo sapiens), Q12809. dofetilide IC70 present. activation (rescue from dofetilide block), less the hit threshold, % at 10 µM. 310,000 compounds, 0.51% hits. AID 1511, 2009;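 active means activation above the mean of controls blocked by dofetilide plus 5 SD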;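 further: thallium influx through hERG after potassium depolarization seen as dye fluorescence rise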
# Kir21 block: inhibitors of mouse Kir2.1 inward-rectifier potassium channel | B-score at 10 µM | AID 1672, 2009 | 310,000 compounds, 0.85% hits | HEK293-Kir2.1, FluxOR thallium flux fluorescence; hits give low values;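 active means fluorescence ratio B-score at or below minus 3 SD of library scores, with starting-brightness B-score within 2 SD, cut at about -4.2 in these data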;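 further: channel flux triggered by added potassium and thallium sulfate stimulus; B-score of peak minus minimum fluorescence over baseline after thallium stimulus; more negative B-score means stronger Kir2.1 block with less thallium influx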
# KCNQ1 inh: inhibitors of human KCNQ1 channel, primary screen, cell-based, thallium flux, high-throughput. CHO-K1 KCNQ1, FluxOR thallium flux fluorescence; hits give high values. Potassium voltage-gated channel subfamily KQT member 1 (Homo sapiens), P51787. 310,000 compounds, 1.3% hits. B-score at 10 µM;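 active means compounds whose thallium flux B-score, printed positive for inhibition, exceeds three library SD while starting fluorescence stays within three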;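 further: channel opened by potassium depolarization with thallium stimulus after 20 min compound exposure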
# Target sequence (P51787 whole entry, looked up): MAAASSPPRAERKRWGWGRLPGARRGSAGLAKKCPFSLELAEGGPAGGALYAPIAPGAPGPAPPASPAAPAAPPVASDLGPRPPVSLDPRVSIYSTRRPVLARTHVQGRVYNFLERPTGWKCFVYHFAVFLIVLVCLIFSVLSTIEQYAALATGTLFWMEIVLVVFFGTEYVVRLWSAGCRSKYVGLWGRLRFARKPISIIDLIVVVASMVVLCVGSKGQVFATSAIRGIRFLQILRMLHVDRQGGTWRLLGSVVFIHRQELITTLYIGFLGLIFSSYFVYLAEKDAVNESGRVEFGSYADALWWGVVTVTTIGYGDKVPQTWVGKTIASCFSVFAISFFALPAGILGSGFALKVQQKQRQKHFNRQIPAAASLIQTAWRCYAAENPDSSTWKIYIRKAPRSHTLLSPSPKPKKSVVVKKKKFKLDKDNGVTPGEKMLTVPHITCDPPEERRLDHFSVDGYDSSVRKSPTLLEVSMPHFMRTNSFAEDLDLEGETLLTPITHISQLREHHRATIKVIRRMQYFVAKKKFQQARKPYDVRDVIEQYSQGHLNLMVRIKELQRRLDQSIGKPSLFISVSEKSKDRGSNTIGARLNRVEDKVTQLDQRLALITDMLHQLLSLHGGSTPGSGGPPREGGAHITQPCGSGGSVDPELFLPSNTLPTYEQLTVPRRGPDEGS
# KCNK3 block: human KCNK3 channel inhibitors, primary screen, CHO cells, FluxOR thallium flux, B-score; Potassium channel subfamily K member 3 (Homo sapiens), O14649; 340,000 compounds, 0.84% hits; FluxOR fluorescence; hits give low values; B-score at 10 µM;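 active means B-score under library mean minus 4 SD, starting fluorescence ratio at most library mean plus 5 SD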;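 further: more negative B-score means stronger inhibition of thallium flux through KCNK3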
# KCNQ1 act: potentiators or activators of KCNQ1 channel, primary screen, cell-based, thallium flux, high-throughput | Potassium voltage-gated channel subfamily KQT member 1 (Homo sapiens), P51787 | CHO-K1 KCNQ1, thallium flux FluxOR fluorescence; hits give high values | B-score at 10 µM | 310,000 compounds, 0.35% hits | AID 2648, 2010;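 active means fluorescence ratio B-score, a plate-corrected score, at least three library SD, with initial intensity B-score within 5 SD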
#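 Material: CHO-K1 cells stably expressing KCNQ1. Medium: assay buffer for compound exposure, DMSO matched across wells. Reagent: K+/Tl+ depolarizing stimulus. Compound dosing: single-concentration screen. Times: 37 °C overnight plating, 90-min dark dye load, 20-min compound pretreatment. Technique: FluxOR Tl+ flux fluorescence.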
# KCNK9 inh-1: KCNK9 potassium channel inhibitors, primary screen, HEK293 cells, thallium flux; 310,000 compounds, 1.2% hits; Potassium channel subfamily K member 9 (Homo sapiens), Q9NPC2; FluxOR thallium flux fluorescence; hits give low values; B-score at 10 µM;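 active means ratio B-score over 3 SD below the library mean, with starting fluorescence within 5 SD of its mean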;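 further: negative B-score means less thallium flux so channel inhibition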
# hERG ctr: hERG channel inhibition, counter-screen for Kir2.1 inhibitor project, cell-based, thallium flux; hERG-expressing cells; inhibition, % at 10 µM; 320 compounds, 20% hits; shares compounds with Kir21 block;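 further: host cells are CHO cells stably expressing hERG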
# KCNK9 inh-2: KCNK9 channel inhibition, selectivity assay for Kir2.1 inhibitor project, cell-based; 320 compounds, 5% hits; KCNK9-expressing cells, ion flux inhibition; shares compounds with Kir21 block; inhibition, % at 10 µM
# Kir2-1 patch inh: mouse Kir2.1 channel blockers, Kir2.1 inhibitor project, cell-based, secondary, automated electrophysiology | shares compounds with Kir21 block | Kir2.1 cells, automated patch-clamp current inhibition | inhibition, % at 25 µM | 320 compounds, 71% hits | AID 463252, 2010
# KCNQ1 block val: KCNQ1 potassium channel inhibitors, confirmation, cell-based, Tl flux, duplicate | shares compounds with KCNQ1 inh | KCNQ1 cell line, FluxOR thallium flux fluorescence | inhibition, % at 10 µM | 1,600 compounds, 93% hits | AID 588353, 2011;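 active means primary screen active, with duplicate mean exceeding buffer control mean plus 3 SD of buffer wells, cut at about 28% in these data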;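 further: 0% = buffer control ratio and 100% = XE991 inhibitor control ratio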
# CHO Tl flux: thallium flux effects in parental CHO cells, counter-screen for KCNQ1 inhibitor project, cell-based, Tl flux | shares compounds with KCNQ1 inh | parental CHO-K1, FluxOR thallium flux fluorescence ratio; hits give low values; zero means no signal rise above baseline | fluorescence ratio (Tl flux) at 10 µM | 1,600 compounds, 21% hits | AID 588366, 2011;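 active means mean of duplicate thallium-flux fluorescence ratios in parental host cells more than 5 SD below the buffer control mean, cut at about 0.38 in these data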;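 further: ratio is peak minus minimum fluorescence divided by baseline fluorescence; actives read low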
# KCNQ1 APC inh: KCNQ1 channel inhibitors, confirmation, orthogonal assay, cell-based, automated electrophysiology; shares compounds with KCNQ1 inh; KCNQ1-CHO cells, automated patch clamp current; calls only at 10 µM; 490 compounds, 20% hits;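 active means KCNQ1 current drop exceeding 3 SD of negative control wells, seen in both duplicate runs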;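 further: steady state current during a 2 s step from -80 to +40 mV; negative values mean current inhibition and positive values mean potentiation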
# KCNQ2 inh: KCNQ2 channel inhibition, selectivity assay for KCNQ1 inhibitor project, cell-based. inhibition, % at 10 µM. 1,600 compounds, 71% hits. shares compounds with KCNQ1 inh. KCNQ2 cells, FluxOR thallium flux fluorescence. AID 651746, 2012;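 active means mean percent inhibition of the KCNQ2 thallium signal more than 5 SD above the buffer-only control wells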;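 further: KCNQ2 expressed in CHO cells; 0% = buffer control wells and 100% = XE-991 inhibitor control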
# KCNQ1-KCNE1 inh: KCNQ1/KCNE1 channel inhibition, selectivity assay for KCNQ1 inhibitor project, CHO-K1 cells, thallium flux, FluxOR; shares compounds with KCNQ1 inh; 1,600 compounds, 77% hits; FluxOR thallium flux fluorescence; inhibition, % at 10 µM;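 active means mean percent inhibition of duplicate wells above the buffer-only control mean plus 3 SD of those controls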;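 further: 0% = buffer only wells and 100% = XE-991 inhibitor control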
# KCNK9 block conf: KCNK9 potassium channel inhibitors, confirmation, HEK293 cells, thallium flux, duplicate; 4,900 compounds, 43% hits; AID 492992, 2010; inhibition, % at 10 µM; shares compounds with KCNK9 inh-1; FluxOR thallium flux fluorescence;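 active means thallium signal inhibited by more than 5 SD of the compound-free buffer control wells, on both duplicate plates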;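 further: 0% = assay buffer control wells without compound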
# Kir2-1 spec: mouse Kir2.1 channel inhibition, confirmation, selectivity assay for KCNK9 modulator project, cell-based, HEK293, thallium flux | shares compounds with KCNK9 inh-1 | Kir2.1 cells, FluxOR thallium flux fluorescence | inhibition, % at 10 µM | 4,900 compounds, 4% hits;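 active means thallium signal drop more than 5 SD beyond the mean of the no-compound control wells, seen in both duplicate plates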;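 further: signal is fluorescence rise after thallium addition divided by baseline fluorescence; plate controls were assay buffer only for no effect and full block by chlorpromazine control for full effect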
# KCNK9 uninduced: thallium flux in non-induced HEK293 cells, confirmation, counter-screen for KCNK9 inhibitor project, cell-based, second counter screen, non-induced KCNK9-HEK293. 4,900 compounds, 40% hits. shares compounds with KCNK9 inh-1. inhibition, % at 10 µM. FluxOR thallium flux;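 active means thallium signal drop beyond 5 SD of the untreated control mean, on both duplicate plates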;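 further: plate controls were buffer only IC0 wells for no effect and SID17386958 at its maximal inhibitory level for full effect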
# KCNK3 inh conf: retest of human KCNK3 channel inhibitors, confirmation, CHO cells, FluxOR thallium flux, triplicate. shares compounds with KCNK3 block. FluxOR fluorescence; 0% buffer, 100% carvedilol maximal block. ratio percent of control, % at 10 µM. 2,400 compounds, 99% hits;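 active means ratio percent of control, averaged over triplicates, above buffer control mean plus 5 SD, cut at about 64% in these data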;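 further: ratio is the fluorescence rise from min to max over baseline after thallium stimulus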
# KCNK3 uninduced: thallium flux inhibition in non-induced cells, primary screen, counter-screen for KCNK3 inhibitor project, cell-based, non-induced KCNK3 line, FluxOR thallium, triplicate; shares compounds with KCNK3 block; non-induced KCNK3 parental cells; hits give low values; thallium flux ratio (lower = more inhibition) at 10 µM; 2,400 compounds, 40% hits; AID 651747, 2012;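 active means thallium flux ratio, averaged over three wells, more than 5 SD below the buffer control mean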;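 further: host cells are CHO cells without KCNK3 induction; ratio is peak minus trough fluorescence over baseline then normalized to buffer controls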
# The depositor's hits bear a star; i = inactive; x = no result given. Rows were chosen to be rich in hits. Some 3.8% of all compounds tested hit in one or more screens of this group. Unless noted, how the calls were made is not given here.
SMILES,hERG rescue,Kir21 block,KCNQ1 inh,KCNK3 block,KCNQ1 act,KCNK9 inh-1,hERG ctr,KCNK9 inh-2,Kir2-1 patch inh,others
COc1ccccc1N1C(=O)c2cccc3c(N(C)CCO)ccc(c23)C1=O,-20,-6.5,7*,i,i,i,x,x,x,KCNQ1 block val=100*;CHO Tl flux=0.27*;KCNQ2 inh=i;KCNQ1-KCNE1 inh=i
CN(C)CC/C=C1\c2ccccc2Sc2ccc(Cl)cc21,-14,-8.1*,i,i,i,i,58%*,i,28%*,KCNK9 block conf=i;Kir2-1 spec=59%*;KCNK9 uninduced=i
CCn1nc(C)c(CNC(=O)C2CCC(=O)N(CCc3ccc(OC)cc3)C2)c1C (configuration not stated),-6,1.3,i,i,i,i,x,x,x,
C/C(=N/N1CCN(Cc2cccc3ccccc23)CC1)c1ccco1,-13,-0.41,i,i,i,i,x,x,x,KCNK9 block conf=i;Kir2-1 spec=i;KCNK9 uninduced=i
COC(C(=O)Nc1ccnn1C1CCN(Cc2ccccn2)CC1)c1ccccc1 (configuration not stated),-10,0.39,i,i,i,i,x,x,x,
CCn1c(=NC(=O)C2COc3ccccc3O2)sc2c(OC)ccc(OC)c21 (configuration not stated),-15,0.4,7*,-10*,i,-6.6*,x,x,x,KCNQ1 block val=80*;CHO Tl flux=0.39;KCNQ2 inh=82%*;KCNQ1-KCNE1 inh=126%*;KCNK3 inh conf=112*;KCNK3 uninduced=i
CC(CCc1ccc(O)cc1)NC1c2ccccc2-c2ccccc21 (configuration not stated),-6,-14*,i,i,i,i,60%*,i,i,
CCNC(=S)/N=C(/Nc1ccccc1)Nc1nc(C)cc(C)n1,-8,2.5,i,i,i,i,i,i,i,
CSc1ccc(CN2CCC(Cc3ccccc3)CC2)cc1,-8,-16*,i,i,i,i,67%*,i,33%*,
N#CC1(c2ccccc2)CCN(S(=O)(=O)c2ccc(OC(F)(F)F)cc2)CC1,-5,-0.37,i,i,i,i,x,x,x,
CCNC(=S)N(Cc1c(C)noc1C)c1ccccc1,-7,-3.5,i,i,i,i,x,x,x,
O=C(c1ccc2c(c1)N(Cc1ccccc1)CCS2)N1CCCCC1,-14,-5.8*,i,-9.9*,i,i,i,i,i,KCNK3 inh conf=124*;KCNK3 uninduced=0.13*
Cc1cc(S(=O)(=O)N2CCCC(N(C)CCc3ccccn3)C2)c(C)cc1Cl (configuration not stated),-17,-4.2,i,i,i,i,x,x,x,KCNK9 block conf=i;Kir2-1 spec=i;KCNK9 uninduced=i
CC1Cc2nc(SCC(=O)N3CCN(c4ccccc4)CC3)n(CCc3ccccc3)c(=O)c2S1 (configuration not stated),-26,2.3,8*,i,i,i,x,x,x,KCNQ1 block val=70*;CHO Tl flux=0.44;KCNQ2 inh=84%*;KCNQ1-KCNE1 inh=175%*;KCNK9 block conf=i;Kir2-1 spec=i;KCNK9 uninduced=i
Cc1ccc2nc(NCc3ccccc3)[nH]c2c1,-21,-10*,i,i,i,i,i,31%*,72%*,
CSc1ccc(C(=O)C2CCCN(Cc3cccn3-c3cccnc3)C2)cc1 (configuration not stated),-1,-3.3,i,i,i,i,x,x,x,KCNK9 block conf=i;Kir2-1 spec=i;KCNK9 uninduced=i
O=[N+]([O-])c1ccc(N2CCN(C(=S)Nc3ccccc3)CC2)cc1,-17,-1.4,i,i,i,i,x,x,x,
CCN(C(=O)c1cc2c(s1)-c1ccccc1OC2)c1cc(OC)ccc1OC,-7,-0.55,7*,-14*,i,-17*,x,x,x,KCNQ1 block val=110*;CHO Tl flux=0.37*;KCNQ2 inh=96%*;KCNQ1-KCNE1 inh=185%*;KCNK9 block conf=68%*;Kir2-1 spec=i;KCNK9 uninduced=32%*;KCNK3 inh conf=132*;KCNK3 uninduced=0.12*
